Experimental data reported in ChEMBL document CHEMBL1127542, “Inhibitors of acyl-CoA:cholesterol O-acyl transferase (ACAT) as hypocholesterolemic agents. 8. Incorporation of amide or amine functionalities into a series of disubstituted ureas and carbamates. Effects on ACAT inhibition in vitro and efficacy in vivo” (J Med Chem, 1994).

Key:
[1] = target: T1, Sterol O-acyltransferase 1 (Rattus norvegicus, UniProt O70536); test: In vitro inhibition of rat intestinal acyl coenzyme A:cholesterol acyltransferase using [1-14C]oleolyl-CoA
T1 sequence (O70536 whole entry): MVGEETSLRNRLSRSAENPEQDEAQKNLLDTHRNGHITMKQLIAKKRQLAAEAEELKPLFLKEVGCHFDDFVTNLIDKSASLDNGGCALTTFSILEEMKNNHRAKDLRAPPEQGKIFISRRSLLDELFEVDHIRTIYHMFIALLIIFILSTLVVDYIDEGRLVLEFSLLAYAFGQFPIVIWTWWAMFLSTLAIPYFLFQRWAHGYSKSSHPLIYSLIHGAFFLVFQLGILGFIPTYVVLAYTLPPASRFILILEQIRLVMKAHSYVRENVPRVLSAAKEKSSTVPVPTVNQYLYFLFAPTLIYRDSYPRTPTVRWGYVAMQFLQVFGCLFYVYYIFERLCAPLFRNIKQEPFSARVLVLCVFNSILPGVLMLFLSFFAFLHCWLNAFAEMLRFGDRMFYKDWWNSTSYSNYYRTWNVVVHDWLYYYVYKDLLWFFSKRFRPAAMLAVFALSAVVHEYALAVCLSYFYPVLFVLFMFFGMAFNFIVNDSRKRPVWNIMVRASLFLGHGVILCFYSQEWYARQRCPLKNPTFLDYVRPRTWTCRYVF

[2] = organism: Rattus norvegicus; test: Percent change in total cholesterol in cholic acid (0.5%)-cholesterol (1.5%)-peanut oil (5.5%)-fed rats; type: functional
Procedure, shortened: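 Acute screen: rats given a single gavage dose, 50 mg/kg standard unless noted, suspended in carboxymethylcellulose plus Tween-20 in water, then a single high-fat, high-cholesterol meal (0.5% cholic acid, 1.5% cholesterol, 5.5% peanut oil). Overnight rise in plasma total cholesterol measured as % change versus control. Stomachs checked for food. ANOVA with Fisher's multiple range test, p<0.05.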

[3] = test system: Rattus norvegicus; test: The compound at a dose of 50 mg/kg is evaluated for percent change in High Density Lipoprotein (HDl) level in chronic cholesterol fed rat screen; type: functional
Procedure, shortened: (§1)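 Chronic model: rats fed the high-fat, high-cholesterol diet for 14 days. In the second week, 50 mg/kg given daily by gavage in carboxymethylcellulose/Tween-20 aqueous vehicle. Plasma HDL and non-HDL cholesterol expressed as % change versus control. Body-weight gain monitored. ANOVA with Fisher's multiple range test, p<0.05.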

[4] = target: Sterol O-acyltransferase 1 (Oryctolagus cuniculus); test: In vitro inhibition of rabbit intestinal acyl coenzyme A:cholesterol acyltransferase using [1-14C]oleolyl-CoA
[5] = test system: Rattus norvegicus; test: The compound at a dose of 50 mg/kg is evaluated for percent change in NON-High Density Lipoprotein level in chronic cholesterol fed rat screen; type: functional; procedure, shortened: as §1

Structure (SMILES)	IC50 [1] [µM]	Change [2] [%]	Change [3] [%]	IC50 [4] [µM]	Change [5] [%]
CC(C)c1cccc(C(C)C)c1NC(=O)NCC(NCc1ccc(CN(C)C)cc1)c1ccccc1 (single isomer, unassigned; (-))	0.17	-57			
CC(C)c1cccc(C(C)C)c1NC(=O)NCC(NCc1ccccc1O)c1ccccc1 (single isomer, unassigned; (-))		-50	40	0.12	3
